The values below come from ChEMBL document CHEMBL1125051, “Synthesis and antineoplastic properties of ether-linked thioglycolipids” (1990).

For assay [1], the system named is C653. The experiment in a line: Antineoplastic activity against C653 cell line in which [3H]-thymidine was incorporated into DNA. In kind it is functional, Mus musculus. Also noted: concentration or dose not given beside the values. Put shortly: (§1)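 Mouse leukemic/myeloma/hybridoma lines kept at 37 °C in RPMI 1640 with 10% heat-inactivated FBS, penicillin, streptomycin, 50 μM mercaptoethanol. 2×10^4 cells/well exposed to drug at 40 μM for 48 h. Drug was diluted from 0.1 M ethanol stock into medium, and controls received ethanol-containing medium. [3H]thymidine (0.1 μCi/well) was then added for 24 h. Cells were harvested onto glass-fibre filters and water-washed, and DNA-incorporated counts were taken by scintillation as % of control.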

For assay [2], the system named is X63/OMIL3 cell line. The experiment in a line: Antineoplastic activity against X63/OMIL3 cell line in which [3H]thymidine was incorporated into DNA. Also noted: concentration or dose not given beside the values. In kind it is functional, Mus musculus. Put shortly:
as §1

In assay [3] the test system is R6X-B15. In words: Antineoplastic activity against R6X-B15 cell line in which [3H]thymidine was incorporated into DNA. It counts as functional, Mus musculus. Put shortly: as §1
The subject of assay [4] is WEHI3B. The experiment in a line: Antineoplastic activity against WEHI 3B cell line in which [3H]thymidine was incorporated into DNA. In kind it is functional, Mus musculus. Also noted: concentration or dose not given beside the values. Put shortly: as §1
The nature of assay [5]: Compound was evaluated for WEHI-3B cell viability after 24 hour at a concentration of 5 uM of compound was reported. In kind it is functional, Mus musculus. The procedure, abridged:
(§2)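 WEHI-3B cells were treated with drug at 0–30 μM for 24 or 48 h in RPMI 1640 with 10% FBS at 37 °C. Cells were then diluted 1:10 in 2.5% trypan blue and counted by light microscopy, with dye-stained cells scored dead. Viability is given as % of untreated control.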

Assay [6] is described as follows: Compound was evaluated for WEHI-3B cell viability after 48 hour at a concentration of 1.25 uM of compound was reported. It counts as functional, Mus musculus. Put shortly:
as §2

A short description of assay [7]: Compound was evaluated for WEHI-3B cell viability after 48 hour at a concentration of 2.5 uM of compound was reported. In kind it is functional, Mus musculus. The procedure, abridged: as §2
Assay [8] can be described thus: Compound was evaluated for WEHI-3B cell viability after 48 hour at a concentration of 10 uM of compound was reported. In kind it is functional, Mus musculus. Put shortly: as §2
Assay [9] in a line: Compound was evaluated for WEHI-3B cell viability after 24 hour at a concentration of 30 uM of compound was reported. It counts as functional, Mus musculus. The procedure, abridged:
as §2

Assay [10] in a line: Compound was evaluated for WEHI-3B cell viability after 24 hour at a concentration of 1.25 uM of compound was reported. In kind it is functional, Mus musculus. The procedure, abridged: as §2
Assay [11] is described as follows: Compound was evaluated for WEHI-3B cell viability after 24 hour at a concentration of 0 uM of compound was reported. In kind it is functional, Mus musculus. Put shortly:
as §2

Assay [12] in a line: Compound was evaluated for WEHI-3B cell viability after 24 hour at a concentration of 10 uM of compound was reported. It counts as functional, Mus musculus. The procedure, abridged: as §2
Assay [13] can be described thus: Compound was evaluated for WEHI-3B cell viability after 24 hour at a concentration of 2.5 uM of compound was reported. In kind it is functional, Mus musculus. The procedure, abridged: as §2
Assay [14] in a line: Compound was evaluated for WEHI-3B cell viability after 48 hour at a concentration of 5 uM of compound was reported. It counts as functional, Mus musculus. Put shortly:
as §2

Assay [15] in a line: Compound was evaluated for WEHI-3B cell viability after 48 hour at a concentration of 30 uM of compound was reported. It counts as functional, Mus musculus. The procedure, abridged:
as §2

Assay [16] can be described thus: Compound was evaluated for WEHI-3B cell viability after 48 hour at a concentration of 0 uM of compound was reported. It counts as functional, Mus musculus. The procedure, abridged:
as §2

Assay [17] can be described thus: Time course effect on killing of WEHI 3B cells at 40 uM concentration, cells were incubated with it 0 mins before addition of [3H]thymidine. It counts as functional, cell-based. Particulars: Mus musculus, WEHI3B. Put shortly: (§3)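 Mouse WEHI 3B cells (RPMI 1640, 10% heat-inactivated FBS, penicillin, streptomycin, 50 μM mercaptoethanol, 37 °C) were seeded at 2×10^4 cells/well. Drug was diluted from 0.1 M ethanol stock into medium, with an ethanol vehicle control. After the stated preincubation, [3H]thymidine (0.1 μCi/well) was added for a further 24 h at 37 °C. Cells were harvested on glass-fibre filters, water-washed and scintillation-counted. Result is % cell survival versus control, mean ± SD, n = 8.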

Assay [18] can be described thus: Time course effect on killing of WEHI 3B cells at 40 uM concentration, cells were incubated with it 6 hours before addition of [3H]-thymidine. In kind it is functional, cell-based. The conditions noted are these: Mus musculus, WEHI3B. The procedure, abridged: as §3
Assay [19] is described as follows: Time course effect on killing of WEHI 3B cells at 40 uM concentration, cells were incubated with it 48 hr before addition of [3H]thymidine. In kind it is functional, cell-based. The conditions noted are these: Mus musculus, WEHI3B. Put shortly:
as §3

Assay [20] is described as follows: Time course effect on killing of WEHI 3B cells at 40 uM concentration, cells were incubated with it 24 hr before addition of [3H]-thymidine. In kind it is functional, cell-based. The conditions noted are these: Mus musculus, WEHI3B. The procedure, abridged:
as §3

Assay [21] in a line: Time course effect on killing of WEHI 3B cells at 30 uM concentration, cells were incubated with it 6 hr before addition of [3H]thymidine. In kind it is functional, cell-based. The conditions noted are these: Mus musculus, WEHI3B. The procedure, abridged:
as §3

Assay [22] in a line: Time course effect on killing of WEHI 3B cells at 30 uM concentration, cells were incubated with it 48 hours before addition of [3H]thymidine. Particulars: Mus musculus, WEHI3B. It counts as functional, cell-based. Put shortly:
as §3

A short description of assay [23]: Time course effect on killing of WEHI 3B cells at 30 uM concentration, cells were incubated with it 24 hr before addition of [3H]thymidine. It counts as functional, cell-based. The conditions noted are these: Mus musculus, WEHI3B. Put shortly:
as §3

A short description of assay [24]: Time course effect on killing of WEHI 3B cells at 30 uM concentration, cells were incubated with it 72 hours before addition of [3H]thymidine. In kind it is functional, cell-based. Particulars: Mus musculus, WEHI3B. The procedure, abridged: as §3
Assay [25] is described as follows: Time course effect on killing of WEHI 3B cells at 40 uM concentration, cells were incubated with it 72 hr before addition of [3H]thymidine. In kind it is functional, cell-based. The conditions noted are these: Mus musculus, WEHI3B. The procedure, abridged: as §3
Assay [26] can be described thus: Time course effect on killing of WEHI 3B cells at 40 uM concentration, cells were incubated with it 3 hr before addition of [3H]thymidine. It counts as functional, cell-based. Particulars: Mus musculus, WEHI3B. Put shortly: as §3
The nature of assay [27]: Time course effect on killing of WEHI 3B cells at 30 uM concentration, cells were incubated with it 0 minutes before addition of [3H]thymidine. It counts as functional, cell-based. Particulars: Mus musculus, WEHI3B. Put shortly: as §3
Assay [28] in a line: Time course effect on killing of WEHI 3B cells at 30 uM concentration, cells were incubated with it 3 hr before addition of [3H]thymidine. In kind it is functional, cell-based. Particulars: Mus musculus, WEHI3B. The procedure, abridged:
as §3

For `CCCCCCCCCCCCCCCCOC[C@@H](COP(=O)([O-])OCC[N+](C)(C)C)OC`, the Control amounted to 5% in assay [1], 2.5% in assay [2], 45% in assay [3] and 0.3% in [4].

Consider `CCCCCCCCCCCCCCCCOC[C@H](COP(=O)([O-])OCC[N+](C)(C)C)OC`, for which the Control in assay [1] is listed as 4%; in assay [2], 3%; in assay [3], 55%; in assay [4], 0.4%. In addition, the Viable cells in [5] came out at 8%; in assay [6], 48%; in assay [7] it was 18%; in assay [8], 0%; in [9] it was 0%; in assay [10] it was 44%. For the same molecule, the Viable cells is reported as 100% in [11]; 0% in [12]; 39% in [13]; 1% in assay [14]; 0% in assay [15]; 100% in [16].

For the molecule `CCCCCCCCCCCCCCCCOC[C@H](CS[C@@H]1O[C@@H](CO)[C@@H](O)[C@H](O)[C@H]1O)OC`, the Control in assay [1] was determined as 78%; in assay [2], 84%; in assay [3] it was 98%; in [4], 80%.

`CCCCCCCCCCCCCCCCOC[C@H](CS[C@H]1O[C@@H](CO)[C@@H](O)[C@H](O)[C@H]1O)OC`: the Cell survival in [17] was found to be 49%; in assay [18], 27%; in [19] it was 0.5%; in assay [20], 20%; in [21] it was 53%; in assay [22] it was 46%. The Cell survival came to 48% in assay [23]; 25% in assay [24]; 0% in [25]; 49% in assay [26]; 79% in [27]; 57% in assay [28]. Besides, the Control in [1] came out at 13%; in [2] it was 71%; in [3] it was 66%; in [4] it was 7%. For the same molecule, the Viable cells in [5] came to 64%; in assay [6], 72%; in assay [7] it was 64%; in [8], 0.3%; in assay [9], 48%; in assay [10], 90%. Moreover, the Viable cells in [11] worked out at 100%; in [12] it was 53%; in [13], 75%; in assay [14] it was 25%; in assay [15], 0%; in assay [16] it was 100%.

As for `CCCCCCCCCCCCCCCCOC[C@@H](CO[C@@H]1O[C@@H](CO)[C@@H](O)[C@H](O)[C@@H]1O)OC`, the Control in [1] was 70%; in [2], 95%; in [3], 89%; in [4], 82%.

Consider `CCCCCCCCCCCCCCCCOC[C@H](CO[C@@H]1O[C@@H](CO)[C@@H](O)[C@H](O)[C@@H]1O)OC`, for which the Control in assay [1] is 7%; in [2], 42%; in [3], 75%; in assay [4], 26%.
